Compounds with a hit are over-represented: about 4% of the library has one in this group of screens.
E-selectin induc – E-selectin induction in HUVECs, primary screen, imaging, HUVEC, immunofluorescence imaging, single point; normalized: neutral wells 0, TNF-alpha wells 100; activation, % at 7.58 µM; 260,000 tested, 0.37% active; AID 686992, 2013;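 active = mean E-selectin-positive cell signal at least 10% of the positive control, reached in at least 60% of replicates, without over 20% cell loss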
Target sequence (P16581 whole entry, looked up): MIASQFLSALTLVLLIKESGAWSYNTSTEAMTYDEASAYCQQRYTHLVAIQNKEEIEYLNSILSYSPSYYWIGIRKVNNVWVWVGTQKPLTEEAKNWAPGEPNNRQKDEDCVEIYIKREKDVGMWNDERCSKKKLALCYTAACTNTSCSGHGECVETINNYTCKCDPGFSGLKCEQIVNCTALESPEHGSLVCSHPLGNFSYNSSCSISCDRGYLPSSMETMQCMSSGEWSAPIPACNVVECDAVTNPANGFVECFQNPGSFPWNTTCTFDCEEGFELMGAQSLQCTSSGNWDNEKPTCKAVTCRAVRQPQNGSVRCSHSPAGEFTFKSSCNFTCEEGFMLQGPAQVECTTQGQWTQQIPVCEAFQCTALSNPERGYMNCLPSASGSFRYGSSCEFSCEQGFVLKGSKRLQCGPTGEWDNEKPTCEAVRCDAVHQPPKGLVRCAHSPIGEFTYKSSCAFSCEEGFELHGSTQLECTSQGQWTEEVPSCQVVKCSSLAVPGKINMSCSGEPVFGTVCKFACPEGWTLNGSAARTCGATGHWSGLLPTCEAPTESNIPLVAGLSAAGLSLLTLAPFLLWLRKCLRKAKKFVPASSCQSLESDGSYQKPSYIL
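Read-out: % PE-positive cells | Test system: HUVEC | Doses: One compound dose added by pin transfer | Buffer or medium: EGM-2 over gelatin coat | Signal: Immunofluorescence imaging | Benchmarks: TNF-alpha, DMSO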
Statin myotox sup – suppressors of statin myotoxicity in C2C12 myotubes, primary screen, cell-based, single point, plate reader | 330,000 tested, 0.78% active | rescue of ATP level, % at 7.49 µM | AID 602340, 2012 | C2C12 myotubes + simvastatin, ATP luminescence, 48 h; scaled: DMSO 0, geranylgeraniol control 100;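 active = mean ATP rescue above about 67%, or every replicate alone reaching that limit, limit read from the data, passing the limit was not always enough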;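 also: myotubes were challenged with 10 µM simvastatin during compound exposure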
rRNA inh HTS – reduced GFP signal of wild-type E. coli, primary screen, bacterial rRNA inhibitor project, GFP/RFP fluorescence, OD600, single point. E. coli WT GFP vs humanized-ribosome RFP mutants, 24 h; active compounds read low; DMSO median 0, no signal -100. GFP signal change (wild-type ribosome), % (concentration not given with the values). 350,000 tested, 1.6% active. AID 720706, 2013;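 active = significant combined selectivity score with lowered wild-type GFP, culture density cut under 30%, mutant RFP and density less affected; inactive = any of these conditions unmet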
SIRT5 inh – SIRT5 desuccinylase inhibitors, primary screen, biochemical, fluorescence imaging, single point, set 5 | NAD-dependent protein deacylase sirtuin-5, mitochondrial (Homo sapiens), Q9NXA8 | Purified SirT5, succinyl-peptide AMC, trypsin-coupled fluorescence | inhibition, % at 15 µM | 330,000 tested, 1.1% active | AID 652115, 2013; in the data active = inhibition above about 15%
FGF22 binding – binders of human FGF22 protein, primary screen, FGF22 synaptogenesis inhibitor project, biophysical, thermal shift, single point | Fibroblast growth factor 22 (Homo sapiens), Q9HCT0 | recombinant FGF22 thermal shift, SYPRO orange fluorescence; percent of sucrose octasulfate shift, DMSO zero | activity (Tm shift, normalised), % at 9.99 µM | 340,000 tested, 1.5% active;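 active = mean Tm shift, scaled 0 neutral to 100 positive control, at about 1.3% or above, every replicate too, limit read from the data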
FN deposition inh – inhibitors of fibronectin matrix deposition, primary screen, AH1F cells, Alexa488-fibronectin fluorescence, plate reader. inhibition, % at 12.6 µM. AID 743247, 2014. AH1F fibroblasts, overnight. 350,000 tested, 0.086% active;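 active = mean inhibition across replicates of 30% or more, regardless of how many single replicates reach that level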;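 also: positive control wells lacked labelled fibronectin entirely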
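Material: AH1F fibroblast monolayer depositing Alexa488-labelled fibronectin into matrix / Amount: 10000 AH1F cells per well / Signal: fluorescence 485/525 nm / Medium: DMEM, 2% serum / Compound: single dose, pinned / Incubation: 1 h cell adhesion before compound, then overnight fibronectin incubation / Reagent: Alexa488-FN, 24 nM final / Read-out: inhibition of fibronectin deposition signal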
* hit, by the source's call.

How did COc1ccccc1S(=O)(=O)N(C)C[C@H]1Oc2cc(Br)ccc2S(=O)(=O)N([C@@H](C)CO)C[C@H]1C do in these assays?
E-selectin induc: 0.4; Statin myotox sup: 5.7; rRNA inh HTS: 1.5; SIRT5 inh: -4.2; FGF22 binding: 0.1; FN deposition inh: 5.2

What do the screens show for `CC(C)N=Cc1c(O)[nH]c2ccccc12`?
Statin myotox sup: 82.9*; FN deposition inh: -5.1

Results for COc1cc2c(cc1OC)CN(C(=O)c1ccc(S(=O)(=O)N3CCCC3)cc1)CC2 ?
E-selectin induc: 2.3; rRNA inh HTS: -1.8; SIRT5 inh: -0.2; FGF22 binding: 0.1; FN deposition inh: -8.6

What do the screens show for `CCc1ccc(NC(=O)C(C)OC(=O)c2ccc(N3CCCC3)c([N+](=O)[O-])c2)cc1` (configuration not stated)?
E-selectin induc: 26.4*; rRNA inh HTS: -3.5; SIRT5 inh: -3.3; FGF22 binding: 0.1; FN deposition inh: -2.1

Results for COc1ccc(CC(=O)Nc2ccc(S(=O)(=O)N3CCN(C)CC3)cc2)cc1 ?
E-selectin induc: 0.1; Statin myotox sup: -7.4; rRNA inh HTS: 7.7; SIRT5 inh: 18.4*; FGF22 binding: 0.3; FN deposition inh: 2.0

Results for CO[C@@H]1CN(C)C(=O)c2ccc(NS(=O)(=O)c3ccc(Cl)cc3)cc2OC[C@@H](C)N(C(=O)NC(C)C)C[C@@H]1C ?
E-selectin induc: -0.2; Statin myotox sup: 15.9; rRNA inh HTS: -3.5; SIRT5 inh: -0.7; FGF22 binding: -0.5; FN deposition inh: 6.3

How did O=C(CN1CCCC1)N1c2ccccc2C=Cc2ccccc21 do in these assays?
E-selectin induc: 1.5; rRNA inh HTS: -1.1; SIRT5 inh: -8.6; FGF22 binding: 43.3*; FN deposition inh: 15.3

What do the screens show for `CC(=O)N1CC[C@@H]2[C@H](CO)Nc3ccc(C#Cc4cccnc4)cc3[C@@H]21`?
E-selectin induc: 0.3; Statin myotox sup: -11.4; rRNA inh HTS: 2.2; SIRT5 inh: 17.9*; FGF22 binding: 0.0; FN deposition inh: -25.9

How did COc1ccc(NC(=O)CN2CCN(c3ccccn3)CC2)cc1Cl do in these assays?
E-selectin induc: 0.0; Statin myotox sup: 10.3; rRNA inh HTS: 2.8; SIRT5 inh: 29.2*; FGF22 binding: 0.3; FN deposition inh: -1.3

What do the screens show for `CCCC#Cc1ccc2c(c1)O[C@@H](CN(C)C(C)=O)[C@@H](C)CN([C@H](C)CO)S2(=O)=O`?
E-selectin induc: 0.1; Statin myotox sup: 6.6; rRNA inh HTS: -5.6; SIRT5 inh: 14.3; FGF22 binding: -1.1; FN deposition inh: -4.8

Results for O=C1NC(=S)/C(=C\c2ccc(-c3ccccc3Cl)o2)S1 ?
FN deposition inh: -2.9

Results for COc1ccc(NC(=S)NNC(=O)c2ccc(S(=O)(=O)N3CCOCC3)cc2)cc1 ?
E-selectin induc: -5.5; Statin myotox sup: 0.6; rRNA inh HTS: -1.1; SIRT5 inh: 1.2; FGF22 binding: 1.4*; FN deposition inh: 2.7

Results for C[C@@H]1CN([C@@H](C)CO)C(=O)c2cc(-c3ccc(F)cc3)cnc2O[C@H]1CN(C)Cc1ccc(F)cc1 ?
E-selectin induc: 0.0; Statin myotox sup: -7.5; rRNA inh HTS: -2.8; FN deposition inh: -0.9

Results for CCN(CC)C(=O)CSc1ccccc1N ?
Statin myotox sup: 115.7*

What do the screens show for `CCCC#Cc1ccc2c(c1)O[C@@H](CN(C)C(C)=O)[C@@H](C)CN([C@@H](C)CO)S2(=O)=O`?
E-selectin induc: 0.2; Statin myotox sup: 18.6; rRNA inh HTS: -1.5; SIRT5 inh: -2.9; FGF22 binding: -0.9; FN deposition inh: 3.5

Results for CCCN(CC(=O)Nc1ccc(F)c(F)c1F)Cc1cc(=O)n2ccsc2n1 ?
E-selectin induc: 0.3; Statin myotox sup: 11.0; rRNA inh HTS: 4.8; FGF22 binding: 0.2; FN deposition inh: -8.1

Results for CC(=O)Nc1nnc(SCc2cccc(F)c2)s1 ?
E-selectin induc: -0.1; Statin myotox sup: 86.7*; rRNA inh HTS: 1.1; SIRT5 inh: 2.9; FGF22 binding: 0.0

What do the screens show for `COc1cc2c(cc1OC)CN(C(=O)/C=C/c1ccc([N+](=O)[O-])cc1)CC2`?
Statin myotox sup: -11.1; rRNA inh HTS: -17.2*; SIRT5 inh: 0.8; FGF22 binding: -0.4; FN deposition inh: 9.5

Results for COc1ccc(S(=O)(=O)Nc2cccc3c2O[C@@H](CN(C)S(=O)(=O)c2cccs2)[C@H](C)CN([C@H](C)CO)C3=O)cc1 ?
E-selectin induc: -3.1; rRNA inh HTS: -7.7; SIRT5 inh: -0.8; FGF22 binding: 0.2

How did O=C(NCCc1csc(-c2cccnc2)n1)c1ccccc1Br do in these assays?
E-selectin induc: 0.7; rRNA inh HTS: 1.0; SIRT5 inh: 15.5*; FGF22 binding: 0.2; FN deposition inh: 5.9

How did C[C@H]1CN([C@@H](C)CO)C(=O)c2cc(NC(=O)Cc3ccccc3)ccc2O[C@@H]1CN(C)Cc1ccc(Oc2ccccc2)cc1 do in these assays?
E-selectin induc: 0.2; Statin myotox sup: -33.6; rRNA inh HTS: 0.5; SIRT5 inh: 17.0*; FGF22 binding: -0.4; FN deposition inh: 23.2

How did CO[C@@H]1CN(C)C(=O)c2ccc(NC(C)=O)cc2OC[C@H](C)N(Cc2ccccc2C(=O)O)C[C@H]1C do in these assays?
E-selectin induc: 0.0; Statin myotox sup: 3.3; rRNA inh HTS: -0.5; SIRT5 inh: -4.7; FGF22 binding: -0.1; FN deposition inh: 14.3

How did C[C@@H]1CN([C@@H](C)CO)C(=O)Cc2cc(NS(=O)(=O)c3ccccc3)ccc2O[C@H]1CN(C)Cc1ccc2c(c1)OCO2 do in these assays?
E-selectin induc: 0.1; Statin myotox sup: 7.0; rRNA inh HTS: -2.6; SIRT5 inh: -1.2; FGF22 binding: -0.2; FN deposition inh: -0.8

Results for C[C@@H]1CN([C@@H](C)CO)C(=O)c2cc(NC(=O)C3CC3)ccc2O[C@H]1CN(C)S(=O)(=O)c1cn(C)cn1 ?
E-selectin induc: 0.1; Statin myotox sup: 8.8; rRNA inh HTS: 1.1; SIRT5 inh: -1.5; FGF22 binding: -0.1

Assay outcomes (PubChem)
